How the values were obtained:
[1] = system: Fusarium oxysporum f. sp. niveum; assay: Growth inhibition of Fusarium oxysporum f. sp. niveum assessed as mycelium dry weight at 1600 mg/L measured 7 days post compound treatment (reference value: 0.22 +/- 0.01 g); format: functional
How it was run: (§1)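 Strain NJAUS-1 was grown in 30 mL potato dextrose broth (pH 4.5, HCl), inoculated with a 5 mm plug from a 7-day PDA culture. Flasks were shaken at 170 rpm, 28 °C, for 7 days. Mycelium was filtered and dried at 80 °C for 12 h to constant dry weight. Cinnamic acid was tested at 200–1600 mg L-1; controls received sterile water. Three replicates, mean ± SE.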

[2] = system: Fusarium oxysporum f. sp. niveum; assay: Stimulation of proteinase activity in Fusarium oxysporum f. sp. niveum at 1600 mg/L measured 7 days post compound treatment; format: functional
[3] = system: Fusarium oxysporum f. sp. niveum; assay: Stimulation of proteinase activity in Fusarium oxysporum f. sp. niveum at 1600 mg/L measured 7 days post compound treatment (reference value: 0.42 +/- 0.2 U//min/ml); format: functional
[4] = system: Fusarium oxysporum f. sp. niveum; assay: Growth inhibition of Fusarium oxysporum f. sp. niveum assessed as inhibition of mycelium dry weight at 1600 mg/L measured 7 days post compound treatment; format: functional; conditions: 168 h; how it was run: as §1
[5] = system: Fusarium oxysporum f. sp. niveum; assay: Stimulation of amylase activity in Fusarium oxysporum f. sp. niveum at 1600 mg/L measured 7 days post compound treatment by DNS method (reference value: 3.7 +/- 0.5 umol/min/ml); format: functional
[6] = system: Fusarium oxysporum f. sp. niveum; assay: Stimulation of cellulase activity in Fusarium oxysporum f. sp. niveum at 1600 mg/L measured 7 days post compound treatment by DNS method; format: functional
[7] = system: Fusarium oxysporum f. sp. niveum; assay: Growth inhibition of Fusarium oxysporum f. sp. niveum assessed as reduction in hyphal growth measured 7 days post compound treatment; format: functional, organism-based
[8] = system: Fusarium oxysporum f. sp. niveum; assay: Stimulation of cellulase activity in Fusarium oxysporum f. sp. niveum at 1600 mg/L measured 7 days post compound treatment by DNS method (reference value: 0.03 +/- 0.1 umol/min/ml); format: functional
Neurospora crassa = assay: Growth inhibition of Neurospora crassa assessed as inhibition of mycelial growth at 200 mg/L; format: functional; conditions: read-out: GI
[9] = system: Fusarium oxysporum f. sp. niveum; assay: Stimulation of pectinase activity in Fusarium oxysporum f. sp. niveum at 1600 mg/L measured 7 days post compound treatment by DNS method (reference value: 0.01 +/- 0.0 U//ml/min); format: functional
[10] = system: Fusarium oxysporum f. sp. niveum; assay: Growth inhibition of Fusarium oxysporum f. sp. niveum assessed as colony diameter at 1600 mg/L measured 7 days post compound treatment (reference value: 7.0 +/- 0.63 cm); format: functional
[11] = system: Fusarium oxysporum f. sp. niveum; assay: Growth inhibition of Fusarium oxysporum f. sp. niveum assessed as reduction in conidial germination measured […]; format: functional, organism-based
How it was run: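 Conidia came from a 7-day liquid culture (28 °C), collected by filtration and diluted in sterile water. 0.1 mL was spread on 2% water agar plates containing cinnamic acid (200–1600 mg L-1; water control) and incubated at 28 °C for 3 days. Colonies were counted daily. Three replicate plates per treatment.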

[12] = system: Fusarium oxysporum f. sp. niveum; assay: Stimulation of amylase activity in Fusarium oxysporum f. sp. niveum at 400 mg/L measured 7 days post compound treatment by DNS method (reference value: 3.7 +/- 0.5 umol/min/ml); format: functional
[13] = system: Fusarium oxysporum f. sp. niveum; assay: Stimulation of proteinase activity in Fusarium oxysporum f. sp. niveum at 1600 mg/L measured 7 days post compound treatment by Tseng and Mount method
[14] = system: Fusarium oxysporum f. sp. niveum; assay: Stimulation of mycotoxin production in Fusarium oxysporum f. sp. niveum at 1600 mg/L measured 7 days post compound treatment by spectrophotometry (reference value: 26.9 +/- 4.9 ug/mL); format: functional
[15] = system: Fusarium oxysporum f. sp. niveum; assay: Growth inhibition of Fusarium oxysporum f. sp. niveum assessed as reduction in sporulation measured 7 days post compound treatment; format: functional, organism-based
How it was run: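 FON was grown 7 days in modified Bilay and Joffe's medium (4.0 g sodium carboxymethyl cellulose, pH 4) with cinnamic acid at 200–1600 mg L-1 or a water control. Broth was diluted 10-5–10-7, and 0.1 mL was spread on PDA and incubated in the dark at 28 °C for 4 days. Colonies were counted and converted to conidia per culture. Three replicates, mean ± SE.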

With `O=C(O)/C=C/c1ccccc1` [CINNAMIC ACID] the Activity [1] was 0.08 g, the Activity [2] was 760% and the Activity [3] was 3.21 U/min/ml. The inhibition at 1600 µg/mL [4] was 63.3%, the Activity [5] was 4.6 µmol/min/mL and the Activity [6] was 2006%. For the same molecule, the “growth inhibition (GI)” value [7] was “Dose-dependent effect”, the Activity [8] was 0.33 µmol/min/mL and the inhibition of growth at 200 µg/mL (Neurospora crassa) was 94%. The Activity [9] was 0.052 U/ml/min, the Activity [10] was 0 cm and the “growth inhibition (GI)” value [11] was “Dose-dependent effect”. It also gave an Activity [12] of 5.2 µmol/min/mL, an Activity [13] of 760% and an Activity [14] of 13.25 µg/mL. The “growth inhibition (GI)” value [15] was “Dose-dependent effect”.

Source: ChEMBL document CHEMBL3044620, “Cinnamic acid inhibits growth but stimulates production of pathogenesis factors by in vitro cultures of Fusarium oxysporum f.sp. niveum” (2008)
